We go through two compounds from PMC12700136 (Journal of medicinal chemistry, 2025).

Data set [1] has as its target T1, ClpP (Homo sapiens, UniProt Q16740). Description: Thermal shift assay. Type of data set: binding. Conditions: MDA-MB-468 lysates. An outline of the steps: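 Test compound at increasing concentrations added to 10 μg MDA-MB-468 lysate, 15 min at 23 °C. Heated 67 °C for 3 min, precipitated 3 min at 23 °C, spun 14,000 rpm, 20 min, 4 °C. Soluble ClpP detected by anti-ClpP immunoblot against unheated and no-compound controls; quantified as mean ± SD of two independent experiments.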

Data set [2] addresses T1, ClpP. In words: Thermal shift assay. It is filed as cell-based. The conditions noted are these: MDA-MB-468 cells treated 30 min. Put shortly:
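MDA-MB-468 cells seeded at 1 million per well the day before, then exposed to test compound for 30 min at 37 °C. Washed in PBS, scraped into PBS with […] inhibitors, heated 67 °C for 3 min, lysed by freeze–thaw, spun 14,000 rpm 20 min at 4 °C. Soluble ClpP immunoblotted; normalized quantification, mean ± SD of two independent experiments.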

The target of data set [3] is purified human ClpP (hClpP) (Homo sapiens, UniProt Q16740). In words: Differential scanning fluorimetry. It is filed as binding. Conditions: vs DMSO. Put shortly: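 Human ClpP lacking mitochondrial sequence, expressed in E. coli BL21(DE3) as N-terminal 2x(His6-thrombin)-SUMO-TEV fusion (1 mM IPTG, 4 h, 37 °C), cobalt-resin purified. Protein at 0.5 mg/mL final in 25 mM Tris-HCl pH 7.5 with SYPRO Orange; held 25 °C 2 min, ramped 25–95 °C at 0.05 °C/s. ΔTm versus DMSO; mean ± SD, four independent experiments.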
Sequence of purified human ClpP (hClpP) (Q16740 57-277): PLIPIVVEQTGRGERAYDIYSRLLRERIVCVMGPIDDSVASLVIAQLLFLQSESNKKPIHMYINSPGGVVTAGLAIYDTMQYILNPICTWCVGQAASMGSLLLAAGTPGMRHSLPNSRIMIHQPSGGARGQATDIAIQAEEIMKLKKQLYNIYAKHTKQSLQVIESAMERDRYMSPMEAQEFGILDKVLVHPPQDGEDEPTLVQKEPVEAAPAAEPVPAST

A further data set deals with DAP13. In words: DAP13 degradation assay. Type of data set: cell-based, human. Conditions: 24 h, MDA-MB-468 cells.
In data set [4] the test system is MDA-MB-468 cells. In words: Seahorse mitochondrial respiration assay. Conditions: 50 nM for 12, 24 and 48 h. It is filed as cell-based, human. Put shortly:
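Cells were plated at 250,000 per well and treated for 12, 24 or 48 h. One hour before reading, medium was changed to XF DMEM (1 mM pyruvate, 2 mM glutamine, 10 mM glucose, pH 7.4). The Mito Stress Test used final 1 μM oligomycin, 1 μM FCCP and 0.5 μM antimycin A. OCR was read at baseline and after sequential oligomycin, FCCP and rotenone additions.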

In data set [5] the test system is MDA-MB-468 cells. Description: Western blot analysis of apoptosis markers. Type of data set: cell-based, human. Conditions: 1 μM, 72 h. Put shortly: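 MDA-MB-468 cells exposed to vehicle or 1 μM test compound for 72 h. Lysates probed by immunoblot for apoptosis markers including caspase-3. Blots representative of two independent experiments.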
Data set [6] deals with MDA-MB-468 cells. Description: Flow-cytometry-based apoptosis detection. It is filed as cell-based, human. Conditions: 1 μM, 72 h. Put shortly:
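MDA-MB-468 cells given DMSO or 1 μM test compound for 72 h at 37 °C, 5% CO2. Washed twice in FACS buffer (50 mM PBS, 2 mM EDTA, 2% FBS), stained with fixable viability dye eFluor 780 for 30 min at 4 °C, washed, then analysed by flow cytometry for dead-cell labelling.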

For data set [7], the system named is MDA-MB-468 cells. Description: Viability assay. It is filed as cell-based, human. The conditions noted are these: MDA-MB-468, 72 h. Put shortly:
(§1)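 Cells (DMEM/F12 + GlutaMax, 10% FBS, 1% pen-strep) seeded at 5,000 per well 24 h before dosing, in quadruplicate. Medium replaced with test compound-containing medium for 72 h. Viability read after 3 h AlamarBlue incubation by colorimetric change, normalized to vehicle control. IC50 from curves; mean ± SD of three independent experiments.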

The next data set relates to MDA-MB-231 cells. Description: Viability assay. Type of data set: cell-based, human. The conditions noted are these: MDA-MB-231, 72 h. An outline of the steps: as §1
In a further data set the test system is SK-BR-3 cells. In words: Viability assay. Type of data set: cell-based, human. The conditions noted are these: SK-BR-3, 72 h. Put shortly:
as §1

A further data set concerns MCF-7 cells. In words: Viability assay. Type of data set: cell-based, human. Put shortly:
as §1

The test system of the next data set is BT-474 cells. Description: Viability assay. Type of data set: cell-based, human. The conditions noted are these: BT-474, 72 h. Put shortly:
as §1

The subject of data set [8] is ONC212-resistant MDA-MB-468 cells. Description: Viability assay. Type of data set: cell-based, human. Put shortly: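 Resistant MDA-MB-468 line selected by continuous 50 nM reference ClpP agonist, medium changed every 3 days. Cells expanded drug-free and re-exposed over several cycles until growth exceeded death. Wild-type and resistant cells seeded at 5,000 per well, quadruplicate, and dosed 72 h. AlamarBlue read after 3 h, normalized to vehicle; mean ± SD, three independent experiments.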

Data set [9] can be described thus: Mouse pharmacokinetic study. Type of data set: in vivo. Conditions: Swiss albino mice, single IP administration, 50 mg/kg. Put shortly: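 Three male Swiss Albino mice received a single intraperitoneal dose in 100% v/v normal saline. About 60 μL of blood was drawn at 0.5, 2 and 8 h. Plasma was stored at −70 °C until a fit-for-purpose LC-MS/MS assay. Concentrations are the average of the 3 mice, with ± SEM.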

Another data set relates to cancer cells. Conditions: cited from earlier work.
Where [10] appears, read: Homo sapiens, read-out: IC50 (viability).

T1 sequence (Q16740 57-277): as above

As for `N#Cc1cccc(CN2CCC3=C(C2)C(=O)N(Cc2ccc(C(F)(F)F)cc2OCCN)C2=NCCN23)c1` [Compound 9, 3-((4-(2-(2-Aminoethoxy)-4-(trifluoromethyl)benzyl)-5-oxo-1,2,4,5,8,9-hexahydroimidazo[1,2-a]pyrido[3,4-e]pyrimidin-7(6H)-yl)methyl)benzonitrile], on ClpP [1], the “concentration at which ClpP was stabilized (TSA)” value came to 0.313 µM. The “ClpP binding/stabilization by TSA (comparison in words)” value on ClpP [1] (heated at 67 °C, WB) was “superior stabilization of ClpP”. The “concentration at which ClpP was stabilized (TSA in live cells)” value at ClpP [2] worked out at 0.08 µM. For the same compound, the “thermal shift of purified hClpP (DSF)” value in [3] is given as “very significant thermal shift”. Moreover, the DAP13 degraded result in the data set with DAP13 (25 nM) is on record as “more than 50%”. Moreover, the “DAP13 degradation at high concentrations” value in the data set on DAP13 (100, 150 and 200 nM) was “degraded DAP13”. The “effect on basal respiration, ATP generation and maximal respiration” value with MDA-MB-468 cells [4] was “reduced basal respiration, ATP generation and maximal respiration at all time points tested”. For the same compound, the “cleaved caspase 3 and cleaved PARP levels” value with MDA-MB-468 cells [5] was “increased the cleaved caspase 3 and cleaved PARP levels”. Besides, in the data set with MDA-MB-468 cells [5], the “protein levels of full-length caspase 3 and PARP” value is recorded as “reduction”. Moreover, the “late-stage apoptosis (eFluor 780)” value in the data set on MDA-MB-468 cells [6] is “effectively induced late-stage apoptosis”. The IC50 is 10.6 nM in the data set with MDA-MB-468 cells [7] (setting [10]); 13.9 nM with MDA-MB-231 cells (setting [10]); 11.5 nM in the data set with SK-BR-3 cells (setting [10]); 7 nM in the data set with MCF-7 cells (Homo sapiens, MCF7, 72 h, read-out: IC50 (viability)); 8 nM in the data set on BT-474 cells (setting [10]); 27.7 nM in [8] (Homo sapiens, MDA-MB-468, 72 h, read-out: IC50 (viability)). Besides, the “fold improvement of IC50 vs ONC212” value in the data set on MDA-MB-468 cells [7] is “approximately 3.5 fold”; with MDA-MB-231 cells, “approximately 3.5 fold”; in the data set on SK-BR-3 cells, “approximately 10 fold”; in the data set on MCF-7 cells (MCF-7, 72 h) it was “approximately 9 fold”; in the data set on BT-474 cells, “approximately 4 fold”. Further, in data set [8] (ONC212-resistant vs wild-type MDA-MB-468, 72 h), the “increase in the IC50 value, resistant vs wild-type cells” value amounted to 2.6 fold. The “bioavailability (plasma concentrations)” value in data set [9] is “bioavailable in mice via IP injection”. Further, the tolerability result in data set [9] is reported as “well tolerated”.
On to `Cc1ccccc1CN1C(=O)C2=C(CCN(Cc3ccccc3)C2)N2CCN=C12` [ONC201], for which the “concentrations required to significantly affect cancer cell survival” value in the data set with cancer cells is on record as “micromolar range”.
